“Also recorded” adds a separate entry of the source.
T1: recombinant MSP (rMSP) (Mesocricetus auratus, UniProt Q9QXU1)
T1 sequence (Q9QXU1 16-172): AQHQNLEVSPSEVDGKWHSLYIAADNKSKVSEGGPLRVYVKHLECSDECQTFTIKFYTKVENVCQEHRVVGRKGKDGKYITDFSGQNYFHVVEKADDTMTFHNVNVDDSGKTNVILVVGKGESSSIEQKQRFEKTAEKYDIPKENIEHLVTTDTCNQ

T2: recombinant FLP (rFLP) (Mesocricetus auratus, UniProt Q99MG7)
T2 sequence (Q99MG7 17-172): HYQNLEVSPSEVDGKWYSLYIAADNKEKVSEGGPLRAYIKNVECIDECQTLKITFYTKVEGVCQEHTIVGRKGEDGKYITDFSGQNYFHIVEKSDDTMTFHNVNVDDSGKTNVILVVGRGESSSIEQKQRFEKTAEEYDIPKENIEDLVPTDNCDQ

T3: rFLP (Mesocricetus auratus, UniProt Q99MG7)
T3 sequence (Q99MG7 17-172): T2 sequence (Q99MG7 17-172)

T4: nMSP (mixture of three natural MSP forms) (Mesocricetus auratus, UniProt Q9QXU1)
T4 sequence (Q9QXU1 16-172): T1 sequence (Q9QXU1 16-172)

T5: rMSP (Mesocricetus auratus, UniProt Q9QXU1)
T5 sequence (Q9QXU1 16-172): T1 sequence (Q9QXU1 16-172)

T6: 30 kDa MSP (Mesocricetus auratus, UniProt Q9QXU1)
T6 sequence (Q9QXU1 16-172): T1 sequence (Q9QXU1 16-172)

T7: 24 kDa MSP (Mesocricetus auratus, UniProt Q9QXU1)
T7 sequence (Q9QXU1 16-172): T1 sequence (Q9QXU1 16-172)

B1: PNA: Peanut agglutinin, digoxigenin labeled (protein, UniProt P02872 24-273, looked up)
Galactose-binding lectin: AETVSFNFNSFSEGNPAINFQGDVTVLSNGNIQLTNLNKVNSVGRVLYAMPVRIWSSATGNVASFLTSFSFEMKDIKDYDPADGIIFFIAPEDTQIPAGSIGGGTLGVSDTKGAGHFVGVEFDTYSNSEYNDPPTDHVGIDVNSVDSVKTVPWNSVSGAVVKVTVIYDSSTKTLSVAVTNDNGDITTIAQVVDLKAKLPERVKFGFSASGSLGGRQIHLIRSWSFTSTLITTTRRSIDNNEKKIMNMASA
modifications: digoxigenin label

Legend:
Set-up in all cases: species or system Syrian hamsters (Mesocricetus auratus)
recombinant MSP (rMSP) = target: T1, recombinant MSP (rMSP); test: Fluorescence ligand binding / competitive displacement of probe 1-AMA from rMSP; details: for binding / competitor activity with rMSP in fluorescent-probe assay (in words): probe 1-AMA
How it was run: (§1)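 rMSP was expressed in E. coli BL21(DE3) with 1 mM IPTG and purified by Ni-NTA and Sephadex G-75. Assays used 2 µM protein in 20 mM Tris-HCl pH 7.4 at 25 °C, excitation 295 nm, emission read at 485 nm. For Kd, 1-AMA (1 mM methanol stock) was titrated and fitted against free probe, assuming 1:1 binding and fully active protein. Competitors (0.25–40 µM) displaced 2 µM probe. IC50 was taken at half-maximal fluorescence; Ki = IC50/(1+[L]/Kd).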

recombinant FLP (rFLP) = target: T2, recombinant FLP (rFLP); test: Fluorescence ligand binding / competitive displacement of probe 1-NPN from rFLP; details: for binding / competitor activity with rFLP in fluorescent-probe assay (in words): probe 1-NPN
How it was run: as §1, with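 “rFLP” for “rMSP”, “425” for “485”, “1-NPN” for “1-AMA”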

rFLP = target: T3, rFLP; test: IBMP binding detected by GC-MS of protein peak after gel-filtration; details: ~7.2 mM IBMP, ~200 µM protein, 25 °C 1 h, Sephadex-G-25, DCM extract
How it was run: (§2)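 The protein–IBMP mix was incubated on a rotary shaker, with chymotrypsin as negative control. After G-25 elution, fractions of the first OD280 peak were mixed with dichloromethane, vortexed and held overnight at −20 °C. The lower organic phase was analyzed by GC-MS: 2 µl splitless, helium 1 ml/min, oven 50→300 °C stepwise, 70 eV ionization, total ion current mode.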

[1] = target: T4, nMSP (mixture of three natural MSP forms); test: as above; details: ~7.2 mM IBMP, ~200 µM protein, 25 °C 1 h, Sephadex-G-25, DCM extract
How it was run: as §2

rMSP = target: T5, rMSP; test: as above; details: ~7.2 mM IBMP, ~200 µM protein, 25 °C 1 h, Sephadex-G-25, DCM extract
How it was run: as §2

30 kDa MSP = target: T6, 30 kDa MSP; test: Lectin binding
How it was run: (§3)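 Natural MSP, a mixture of three forms purified from adult male submandibular gland, was tested with a digoxigenin-labelled lectin kit (GNA, SNA, MAA, DSA, PNA). It was also passed through Con A, WGA and jacalin affinity columns. Unbound fractions and fractions eluted with lectin-specific sugars were checked for MSP forms by SDS-PAGE.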

24 kDa MSP = target: T7, 24 kDa MSP; test: Lectin binding
How it was run: as §3

Molecule	binding / competitor activity with rMSP in fluorescent-probe assay (in words) (recombinant MSP (rMSP))	binding / competitor activity with rFLP in fluorescent-probe assay (in words) (recombinant FLP (rFLP))	also measured
Nc1cccc2cc3ccccc3cc12 [1-AMA, 1-aminoanthracene]	strong affinity		Kd (recombinant MSP (rMSP)): ~1860 nM
c1ccc(Nc2cccc3ccccc23)cc1 [1-NPN, N-phenyl-1-naphthylamine]		strong affinity	Kd (recombinant FLP (rFLP)): ~1380 nM
C=CC(O)CCCCC (centres unmarked) [1-octen-3-ol]	no competitor activity	no competitor activity	
O=C(O)c1cccc(O)c1O [2,3-dihydroxybenzoic acid]	no competitor activity	no competitor activity	
O=C(O)c1cc(O)ccc1O [2,5-dihrodoxy benzoic acid]	no competitor activity	no competitor activity	
C[C@]12CC[C@@H]3c4ccc(O)cc4CC[C@H]3[C@@H]1CC[C@@H]2O [17β-estradiol]	extremely weak competitors	extremely weak competitors	
COc1nccnc1CC(C)C [IBMP, 2-isobutyl-3-methoxypyrazine]	high affinity	high affinity	IBMP found by GC-MS in protein peak fraction (binding to rFLP) (rFLP): specific binding; also recorded: retain and specifically carry (i.e. bind) detectable levels; IBMP found by GC-MS in protein peak fraction (binding to nMSP) [1]: specific binding; also recorded: retain and specifically carry (i.e. bind) detectable levels; IBMP found by GC-MS in protein peak fraction (binding to rMSP) (rMSP): specific binding; also recorded: retain and specifically carry (i.e. bind) detectable levels
CC(=O)N(O)CCCCCNC(=O)CCC(=O)N(O)CCCCCNC(=O)CCC(=O)N(O)CCCCCN [deferoxamine]	no competitor activity	no competitor activity	
CCCCCCCCCCCCCCCCO [hexadecanol]	no competitor activity	no competitor activity	
CCCCCCCCCCCCCC(=O)O [myristic]	no competitor activity	no competitor activity	
CCCCCCCC/C=C\CCCCCCCC(=O)O [oleic]	no competitor activity	no competitor activity	
CCCCCCCCCCCCCCCC(=O)O [palmitic]	no competitor activity	no competitor activity	
CC(=O)[C@H]1CC[C@H]2[C@@H]3CCC4=CC(=O)CC[C@]4(C)[C@H]3CC[C@]12C [progesterone]	extremely weak competitors	extremely weak competitors	
CCCCCCCCCCCCCCCCCC(=O)O [stearic]	no competitor activity	no competitor activity	
C[C@]12CC[C@H]3[C@@H](CCC4=CC(=O)CC[C@@]43C)[C@@H]1CC[C@@H]2O [testosterone]	extremely weak competitors	extremely weak competitors	
B1			Binding of lectin to 30 kDa MSP (in words) (30 kDa MSP): lack of binding; Binding of lectin to 24 kDa MSP (in words) (24 kDa MSP): lack of binding
